Two molecules from ChEMBL document CHEMBL1811756, “Discovery of novel c-Met kinase inhibitors bearing a thieno[2,3-d]pyrimidine or furo[2,3-d]pyrimidine scaffold” (Bioorg Med Chem, 2011) can be followed below.

Series [1] addresses T1, Hepatocyte growth factor receptor (Homo sapiens, UniProt P08581). Briefly: Inhibition of c-Met at 10 uM after 60 mins by ELISA. In short, it runs like this:
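c-Met tyrosine kinase ELISA with Poly(Glu,Tyr) 4:1 substrate and 10 µM ATP in HEPES pH 7.4 buffer with Mg²⁺/Mn²⁺, run 60 min at 37 °C. Phosphotyrosine was detected with PY99 and an HRP secondary antibody, read at 490 nm. Percent inhibition was measured at a single compound concentration.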
A general note: An ELISA detects its analyte on a solid surface through an enzyme-linked reagent.

Series [2] addresses T1, Hepatocyte growth factor receptor. As to the kind of experiment: Inhibition of c-Met after 60 mins by ELISA. In short, it runs like this: (§1)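 ELISA on plates pre-coated with Poly(Glu,Tyr) 4:1 at 20 µg/mL. Detection used anti-phosphotyrosine PY99, then HRP anti-mouse IgG and o-phenylenediamine/H₂O₂, read at 490 nm. IC50 was calculated by the Logit method from ≥3 independent tests at six concentrations each.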

Series [3] concerns BaF3. Briefly: Antiproliferative activity against […] BAF3 cells expressing TPR-Met assessed as inhibition of cell growth at 10 uM. It is filed as functional. Conditions: Mus musculus. In short, it runs like this: (§2)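 BaF3 cells stably expressing TPR-Met were seeded in 96-well plates. Next day they were exposed to compound at 10, 1 or 0.1 µM for 72 h. Growth was read by MTT at A570. Inhibition (%) = [1 − (A570/A570 control)] × 100.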

In series [4] the test system is BaF3. As to the kind of experiment: Antiproliferative activity against […] BAF3 cells expressing TPR-Met assessed as inhibition of cell growth at 1 uM. It is filed as functional. Conditions: Mus musculus. The method in brief:
as §2

Series [5] has as its system BaF3. Briefly: Antiproliferative activity against […] BAF3 cells expressing TPR-Met assessed as inhibition of cell growth at 0.1 uM. It counts as functional. The note with it: Mus musculus. In short, it runs like this:
as §2

Series [6] deals with Macrophage-stimulating protein receptor (Homo sapiens, UniProt Q04912). Briefly: Inhibition of RON. In short, it runs like this: as §1
Series [7] concerns the target Platelet-derived growth factor receptor alpha (Homo sapiens, UniProt P16234). Briefly: Inhibition of PDGFRalpha. The method in brief: as §1
For series [8], the target named is Proto-oncogene tyrosine-protein kinase receptor Ret (Homo sapiens, UniProt P07949). As to the kind of experiment: Inhibition of RET. The method in brief:
as §1

The target in series [9] is Receptor tyrosine-protein kinase erbB-2 (Homo sapiens, UniProt P04626). Briefly: Inhibition of ERBB2. The method in brief: as §1
For series [10], the target named is Receptor tyrosine-protein kinase erbB-4 (Homo sapiens, UniProt Q15303). Briefly: Inhibition of ERBB4. In short, it runs like this:
as §1

The target of series [11] is Proto-oncogene tyrosine-protein kinase Src (Homo sapiens, UniProt P12931). As to the kind of experiment: Inhibition of c-SRC. In short, it runs like this:
as §1

In series [12] the target is Tyrosine-protein kinase ABL1 (Homo sapiens, UniProt P00519). As to the kind of experiment: Inhibition of Abl. In short, it runs like this: as §1
The target of the next series is Ephrin type-A receptor 2 (Homo sapiens, UniProt P29317). Briefly: Inhibition of EPHA2. The method in brief:
as §1

In a further series the target is T2, Ephrin type-B receptor 2 (Homo sapiens, UniProt P29323).
T2 sequence (P29323 whole entry): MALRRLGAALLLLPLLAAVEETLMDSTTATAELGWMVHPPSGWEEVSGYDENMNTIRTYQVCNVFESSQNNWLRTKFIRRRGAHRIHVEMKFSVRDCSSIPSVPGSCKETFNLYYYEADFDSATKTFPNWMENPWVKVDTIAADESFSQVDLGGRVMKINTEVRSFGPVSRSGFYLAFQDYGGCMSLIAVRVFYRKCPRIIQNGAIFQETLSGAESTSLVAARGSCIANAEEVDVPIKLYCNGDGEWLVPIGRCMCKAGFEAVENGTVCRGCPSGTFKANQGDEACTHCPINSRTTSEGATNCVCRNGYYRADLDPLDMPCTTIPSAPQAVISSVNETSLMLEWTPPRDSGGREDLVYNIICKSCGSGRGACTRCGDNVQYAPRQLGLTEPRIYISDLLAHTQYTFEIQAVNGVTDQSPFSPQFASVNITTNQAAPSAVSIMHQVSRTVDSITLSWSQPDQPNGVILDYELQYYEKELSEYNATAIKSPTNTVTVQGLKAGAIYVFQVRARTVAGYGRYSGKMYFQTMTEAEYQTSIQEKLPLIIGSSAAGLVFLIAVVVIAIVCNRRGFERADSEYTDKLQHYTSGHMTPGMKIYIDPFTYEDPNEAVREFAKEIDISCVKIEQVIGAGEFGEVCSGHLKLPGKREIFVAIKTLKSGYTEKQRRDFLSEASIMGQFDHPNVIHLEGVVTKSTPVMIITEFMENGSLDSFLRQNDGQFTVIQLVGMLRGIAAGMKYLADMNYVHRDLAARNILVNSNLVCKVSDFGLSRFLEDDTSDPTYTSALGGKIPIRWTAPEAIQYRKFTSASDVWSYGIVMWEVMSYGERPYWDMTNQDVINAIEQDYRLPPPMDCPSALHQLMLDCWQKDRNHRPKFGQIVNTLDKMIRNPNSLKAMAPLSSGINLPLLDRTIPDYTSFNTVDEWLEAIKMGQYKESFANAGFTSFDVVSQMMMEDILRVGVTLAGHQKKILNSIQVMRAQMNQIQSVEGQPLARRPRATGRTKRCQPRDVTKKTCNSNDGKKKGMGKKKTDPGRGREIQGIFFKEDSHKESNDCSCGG
Briefly: Inhibition of EPHB2. In short, it runs like this:
as §1

The target of series [13] is Insulin-like growth factor 1 receptor (Homo sapiens, UniProt P08069). Briefly: Inhibition of IGF1R. In short, it runs like this: as §1
Series [14] concerns the target Fibroblast growth factor receptor 1 (Homo sapiens, UniProt P11362). As to the kind of experiment: Inhibition of FGFR1. The method in brief:
as §1

Series [15] addresses Vascular endothelial growth factor receptor 1 (Homo sapiens, UniProt P17948). As to the kind of experiment: Inhibition of FLT1. In short, it runs like this: as §1
A further series has as its system Mus musculus. As to the kind of experiment: Toxicity in nude mouse xenografted with human U87MG cells assessed as body weight loss at 100 mg/kg, ip for 3 weeks. It counts as organism-based, U-87MG ATCC. More on the design: dose 100 mg/kg, route intraperitoneal. Conditions: in vivo, 504 h. The method in brief: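 Nude mice bearing U-87MG tumor fragments were dosed ip 7 days/week for 3 weeks, n = 6 per group, versus vehicle controls. Body weight was monitored during treatment.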
(In general: Xenograft models place foreign cells or tissue in a host animal.)

The nature of series [16]: Half life in mouse at 10 mg/kg, iv and 20 mg/kg, po. It counts as ADME, organism-based. Conditions: in vivo. The method in brief: (§3)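 Pharmacokinetics were run in mice after a single dose of 10 mg/kg iv or 20 mg/kg po.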
The nature of series [17]: Clearance in mouse at 10 mg/kg, iv. It is filed as ADME, organism-based. More on the design: dose 10 mg/kg, route intravenous. Conditions: in vivo. The method in brief:
as §3

The nature of series [18]: Oral bioavailability in mouse at 20 mg/kg. It counts as ADME, organism-based. The note with it: in vivo. In short, it runs like this:
as §3

Series [19] is described as follows: Aqueous solubility of the compound. It counts as physicochemical. Conditions: buffer.
For series [20], the target named is T1, Hepatocyte growth factor receptor. Conditions: BaF3, 0.1 to 10 uM.
Series [21] has the same target. Conditions: BaF3, 0.1-10 uM.
Series [22] is described as follows: Antitumor activity against human U87MG cells xenografted in nude mouse assessed as inhibition of tumor growth at 100 mg/kg. The note with it: U-87 MG. It is filed as functional, U-87MG ATCC.

Structures are written as SMILES. Activity calls are given as the source filed them. The rule behind the calls is not given here.

T1 sequence (P08581 whole entry): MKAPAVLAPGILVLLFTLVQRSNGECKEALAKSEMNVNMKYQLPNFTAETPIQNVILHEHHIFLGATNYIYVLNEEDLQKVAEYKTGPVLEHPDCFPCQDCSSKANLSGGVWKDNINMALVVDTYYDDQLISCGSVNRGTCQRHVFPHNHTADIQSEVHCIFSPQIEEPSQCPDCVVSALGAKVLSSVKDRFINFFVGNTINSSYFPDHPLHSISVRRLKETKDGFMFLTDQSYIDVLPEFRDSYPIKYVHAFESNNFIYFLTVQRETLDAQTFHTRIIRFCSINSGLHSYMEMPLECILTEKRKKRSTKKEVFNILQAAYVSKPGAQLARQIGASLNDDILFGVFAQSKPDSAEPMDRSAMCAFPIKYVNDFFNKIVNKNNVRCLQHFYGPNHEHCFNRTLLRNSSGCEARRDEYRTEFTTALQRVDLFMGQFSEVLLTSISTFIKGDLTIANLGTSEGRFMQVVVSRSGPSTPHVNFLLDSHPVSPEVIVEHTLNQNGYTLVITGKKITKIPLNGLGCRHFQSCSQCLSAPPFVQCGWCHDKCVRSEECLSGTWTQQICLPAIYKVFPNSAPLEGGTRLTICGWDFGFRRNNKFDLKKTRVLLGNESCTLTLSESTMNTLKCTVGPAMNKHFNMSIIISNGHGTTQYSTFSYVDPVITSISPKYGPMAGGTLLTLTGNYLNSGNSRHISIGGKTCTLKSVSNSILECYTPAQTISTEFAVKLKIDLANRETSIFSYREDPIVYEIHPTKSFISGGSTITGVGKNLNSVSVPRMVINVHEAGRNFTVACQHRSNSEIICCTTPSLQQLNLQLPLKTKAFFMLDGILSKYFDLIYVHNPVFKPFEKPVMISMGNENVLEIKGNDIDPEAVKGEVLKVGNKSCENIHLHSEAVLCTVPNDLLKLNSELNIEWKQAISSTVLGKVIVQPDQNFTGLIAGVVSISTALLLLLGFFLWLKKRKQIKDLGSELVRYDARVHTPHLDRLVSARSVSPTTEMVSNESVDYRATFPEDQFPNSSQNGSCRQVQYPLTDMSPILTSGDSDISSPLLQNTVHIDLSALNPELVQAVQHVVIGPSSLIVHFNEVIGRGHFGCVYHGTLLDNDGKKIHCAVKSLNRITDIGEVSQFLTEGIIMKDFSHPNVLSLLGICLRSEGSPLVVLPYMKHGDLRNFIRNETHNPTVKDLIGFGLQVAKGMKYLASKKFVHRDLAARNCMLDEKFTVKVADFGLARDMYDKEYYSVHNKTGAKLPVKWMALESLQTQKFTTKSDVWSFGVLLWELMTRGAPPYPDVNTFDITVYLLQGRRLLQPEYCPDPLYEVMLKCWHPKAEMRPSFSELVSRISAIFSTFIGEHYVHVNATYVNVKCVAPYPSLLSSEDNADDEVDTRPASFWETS
Chain of Receptor tyrosine-protein kinase erbB-4 (Q15303 whole entry): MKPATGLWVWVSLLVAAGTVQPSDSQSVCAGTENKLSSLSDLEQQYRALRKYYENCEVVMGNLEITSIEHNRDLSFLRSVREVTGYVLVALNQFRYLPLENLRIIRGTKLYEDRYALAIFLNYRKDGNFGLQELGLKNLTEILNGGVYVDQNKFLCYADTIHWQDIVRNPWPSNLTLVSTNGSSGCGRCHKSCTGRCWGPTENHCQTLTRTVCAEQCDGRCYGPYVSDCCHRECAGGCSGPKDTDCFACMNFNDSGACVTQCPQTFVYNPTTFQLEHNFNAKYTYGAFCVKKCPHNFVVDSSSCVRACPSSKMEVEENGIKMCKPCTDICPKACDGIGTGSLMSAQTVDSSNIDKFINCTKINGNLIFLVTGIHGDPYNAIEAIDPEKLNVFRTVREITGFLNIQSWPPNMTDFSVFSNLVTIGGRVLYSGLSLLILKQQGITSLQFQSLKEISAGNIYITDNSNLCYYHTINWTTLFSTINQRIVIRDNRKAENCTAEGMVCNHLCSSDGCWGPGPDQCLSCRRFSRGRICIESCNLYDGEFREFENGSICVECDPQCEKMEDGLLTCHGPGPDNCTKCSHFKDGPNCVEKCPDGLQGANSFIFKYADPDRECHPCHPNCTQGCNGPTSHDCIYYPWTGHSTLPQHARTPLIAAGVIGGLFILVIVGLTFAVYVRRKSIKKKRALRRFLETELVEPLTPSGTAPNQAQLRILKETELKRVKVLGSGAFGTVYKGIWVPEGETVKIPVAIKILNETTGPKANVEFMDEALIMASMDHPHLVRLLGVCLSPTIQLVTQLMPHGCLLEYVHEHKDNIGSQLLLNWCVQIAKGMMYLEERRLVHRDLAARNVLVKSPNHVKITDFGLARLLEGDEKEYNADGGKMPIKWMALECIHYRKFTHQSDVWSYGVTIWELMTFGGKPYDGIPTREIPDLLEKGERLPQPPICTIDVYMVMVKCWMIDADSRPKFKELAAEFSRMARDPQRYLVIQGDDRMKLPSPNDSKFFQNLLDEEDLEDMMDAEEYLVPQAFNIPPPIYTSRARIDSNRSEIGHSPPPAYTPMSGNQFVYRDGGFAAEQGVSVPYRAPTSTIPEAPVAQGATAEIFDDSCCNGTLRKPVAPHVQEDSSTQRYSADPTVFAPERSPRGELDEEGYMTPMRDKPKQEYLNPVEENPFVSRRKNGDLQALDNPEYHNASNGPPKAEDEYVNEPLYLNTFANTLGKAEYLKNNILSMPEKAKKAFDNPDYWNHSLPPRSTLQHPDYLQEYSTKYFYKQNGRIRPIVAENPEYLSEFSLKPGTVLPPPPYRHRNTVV
Chain of Proto-oncogene tyrosine-protein kinase receptor Ret (P07949 whole entry): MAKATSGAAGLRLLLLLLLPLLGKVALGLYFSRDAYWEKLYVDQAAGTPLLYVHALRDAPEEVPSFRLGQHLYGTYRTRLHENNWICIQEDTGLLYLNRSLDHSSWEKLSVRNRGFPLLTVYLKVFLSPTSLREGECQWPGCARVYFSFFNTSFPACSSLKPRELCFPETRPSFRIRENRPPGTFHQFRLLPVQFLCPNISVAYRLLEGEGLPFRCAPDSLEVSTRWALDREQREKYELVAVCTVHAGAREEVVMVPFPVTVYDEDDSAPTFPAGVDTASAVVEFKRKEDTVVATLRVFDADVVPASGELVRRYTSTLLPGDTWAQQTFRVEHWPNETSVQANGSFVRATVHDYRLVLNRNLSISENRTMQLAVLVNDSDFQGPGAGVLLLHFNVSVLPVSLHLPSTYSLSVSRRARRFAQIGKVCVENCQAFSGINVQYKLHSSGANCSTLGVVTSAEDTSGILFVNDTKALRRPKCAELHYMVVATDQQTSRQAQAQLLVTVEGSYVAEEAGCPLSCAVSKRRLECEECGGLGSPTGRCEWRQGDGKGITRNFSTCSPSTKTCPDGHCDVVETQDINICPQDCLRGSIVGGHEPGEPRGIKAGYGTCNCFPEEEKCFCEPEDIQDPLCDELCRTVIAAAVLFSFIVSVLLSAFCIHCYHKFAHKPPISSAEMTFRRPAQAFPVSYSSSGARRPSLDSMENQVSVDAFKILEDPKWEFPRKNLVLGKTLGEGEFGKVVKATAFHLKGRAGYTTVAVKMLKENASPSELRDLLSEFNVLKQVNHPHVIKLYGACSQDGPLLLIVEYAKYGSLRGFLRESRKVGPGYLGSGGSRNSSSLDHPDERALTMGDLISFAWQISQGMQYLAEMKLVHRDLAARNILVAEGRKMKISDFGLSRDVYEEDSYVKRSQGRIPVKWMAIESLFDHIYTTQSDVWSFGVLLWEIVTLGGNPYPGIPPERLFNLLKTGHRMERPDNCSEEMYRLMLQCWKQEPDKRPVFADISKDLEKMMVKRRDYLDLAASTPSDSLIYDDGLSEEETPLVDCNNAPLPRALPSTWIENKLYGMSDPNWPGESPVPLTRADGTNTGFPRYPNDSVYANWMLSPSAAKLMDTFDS
Chain of Ephrin type-A receptor 2 (P29317 whole entry): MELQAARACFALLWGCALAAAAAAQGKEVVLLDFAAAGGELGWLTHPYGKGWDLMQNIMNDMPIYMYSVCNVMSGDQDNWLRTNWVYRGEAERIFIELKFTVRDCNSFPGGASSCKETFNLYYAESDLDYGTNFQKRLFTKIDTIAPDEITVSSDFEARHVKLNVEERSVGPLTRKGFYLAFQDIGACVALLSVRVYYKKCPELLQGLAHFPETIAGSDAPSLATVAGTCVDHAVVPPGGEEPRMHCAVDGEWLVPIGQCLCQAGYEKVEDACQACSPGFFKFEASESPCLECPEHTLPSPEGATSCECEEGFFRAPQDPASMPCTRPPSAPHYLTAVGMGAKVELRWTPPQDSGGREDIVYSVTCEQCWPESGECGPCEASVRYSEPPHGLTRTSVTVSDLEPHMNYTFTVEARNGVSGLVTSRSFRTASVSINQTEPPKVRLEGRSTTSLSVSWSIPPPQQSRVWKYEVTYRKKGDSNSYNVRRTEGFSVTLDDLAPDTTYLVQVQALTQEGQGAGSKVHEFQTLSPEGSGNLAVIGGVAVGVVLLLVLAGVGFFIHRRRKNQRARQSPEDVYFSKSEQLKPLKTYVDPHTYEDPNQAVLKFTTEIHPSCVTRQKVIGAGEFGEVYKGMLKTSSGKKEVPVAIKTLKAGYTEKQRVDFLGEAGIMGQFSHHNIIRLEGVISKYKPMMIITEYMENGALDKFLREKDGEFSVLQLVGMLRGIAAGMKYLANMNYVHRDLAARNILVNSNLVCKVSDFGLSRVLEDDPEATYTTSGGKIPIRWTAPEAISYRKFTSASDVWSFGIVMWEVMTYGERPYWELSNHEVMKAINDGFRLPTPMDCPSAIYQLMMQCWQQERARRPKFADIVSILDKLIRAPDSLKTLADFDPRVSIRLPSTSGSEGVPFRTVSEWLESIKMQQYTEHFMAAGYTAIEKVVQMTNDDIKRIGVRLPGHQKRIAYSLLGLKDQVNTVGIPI

Turning to `O=C(Nc1ccc(Oc2ncnc3scc(-c4ccccc4)c23)c(F)c1)c1cccn(-c2ccc(F)cc2)c1=O`, the inhibition in [1] worked out at 94.3%. Further, the IC50 was 0.0357 µM in series [2]; 0.0504 µM in series [6]; > 10 µM in [7]; > 10 µM in series [8]; > 10 µM in series [9]; > 10 µM in [10]. For the same molecule, the IC50 (in series [11]; in series [12]; against Ephrin type-A receptor 2; at Ephrin type-B receptor 2; in series [13]; in series [14]) was > 10 µM in each case. Besides, in series [15], the IC50 is > 10 µM. Also, the inhibition at 10 µM with BaF3 [3] worked out at 94.6%. Also, the inhibition at 1 µM in the series on BaF3 [4] was determined as 69.5%. For the same molecule, the inhibition at 0.1 µM with BaF3 [5] was -10.5%. For the same molecule, the Activity entry with Mus musculus is “Non-toxic”. In addition, the half-life in series [16] is 1.67 h. In [17], this molecule had a clearance of 47.2 mL/min/kg. Also, in series [18], the bioavailability was determined as 5%. Besides, in [19], the solubility entry was “Insoluble”. Besides, the inhibition result in [20] and in series [21] was “Active” in each case.

Regarding `COc1cc2nccc(Oc3ccc(NC(=S)NC(=O)Cc4ccccc4)cc3F)c2cc1OC`, the inhibition in vivo at 100 mg/kg in series [22] is 70%.

As a reminder, the inhibition is the change of the read-out against control, counted positive when it falls. As usually defined, the IC50 is the point on the concentration scale where inhibition reaches its midpoint. The term half-life denotes the time in which the quantity being followed falls by half. Low values mean rapid decline, high ones slow decline. One may read the clearance as the rate of elimination divided by the concentration. What is called bioavailability is dose-corrected exposure relative to a reference, in per cent. One may read the inhibition in vivo as the share of the control response that was lost under treatment.
